# NSD2 inh = blocks human histone methyltransferase NSD2. inhibition, % at 12.5 µM. O96028. NSD2 peptide methylation, AlphaScreen, 120 min. 0.54% of 310,000 active; in the data active means inhibition above about 50%
# Casp6 inh = inhibitors of human caspase-6; P55212; purified caspase-6, Z-VEID-R110 cleavage fluorescence; inhibition, % at 12.5 µM; 0.53% of 350,000 active;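 active means mean inhibition across replicates at least about 35%, with every replicate also reaching that limit, limit read from the data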;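 further: 0% = median of neutral control wells and 100% = no fluorescence left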
# MBD2 inh = inhibitors of human MBD2 binding to methylated oligonucleotide. inhibition, % at 4.4 µM. 0.31% of 370,000 active. AID 686964. TR-FRET. Q9UBB5; in the data active means inhibition above about 13%
# UHRF1 binding = blocks human UHRF1 binding to methylated DNA; AID 687016; UHRF1 binding to methylated oligo, TR-FRET; 0.75% of 370,000 active; Q96T88; inhibition, % at 4.4 µM; in the data active means inhibition above about 21%;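 further: UHRF1 SRA domain binding a hemimethylated CpG hairpin DNA probe; 0% = median of test compound wells and 100% = reference inhibitor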
# LEDGF integ inh = blocks HIV-1 LEDGF/p75-dependent DNA integration. TR-FRET IN-LEDGF/p75 DNA integration, Eu/Cy5. inhibition, % at 3.7 µM. 0.64% of 370,000 active. AID 743269;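 active means inhibition above the screen-wide mean plus 3 SD, cut at about 13% in these data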;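 further: signal is the Cy5 over europium emission ratio at 671 and 618 nm; 0% = plate median of compound wells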
# TDP2 inh = blocks human TDP2 phosphodiesterase activity; O95551; recombinant TDP2, T5PNP hydrolysis, p-nitrophenol absorbance 415 nm; inhibition, % at 12.8 µM; 0.34% of 370,000 active; AID 720702;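 active means inhibition above the mean of all tested compounds plus 3 SD, set per campaign, cut at about 25% in these data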;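 further: 0% = DMSO with enzyme and 100% = buffer with substrate but no TDP2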
#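 test system = human TDP2 enzyme | input = TDP2 enzyme at 120 nM final | medium = 50 mM Tris-HCl pH 7.5 with Mg2+, KCl, DTT, BSA | also added = T5PNP substrate, 5 mM | times = 2 h at 37 °C | technique = epi absorbance | benchmarks = high control without enzyme, low control DMSO plus TDP2 | replication = each compound tested once, singlicate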
# The depositor's hits bear a star; nt = not tested or not shown. Sampled rows, rich in hits. Any-hit rate of the full collection: about 1.8%.
SMILES,NSD2 inh,Casp6 inh,MBD2 inh,UHRF1 binding,LEDGF integ inh,TDP2 inh
CCCNC(=O)N1C[C@H](C)[C@@H](OC)CN(C)C(=O)c2cc(NC(C)=O)ccc2OC[C@@H]1C,nt,1,nt,nt,nt,nt
CCOc1ccc(Nc2nc(Cc3nnc(SCC(=O)NCC4CCCO4)n3C)cs2)cc1 (stereo not drawn),3,37*,-5,3,-6,-3
CCOC(=O)C1CC(=O)c2ccccc2C1c1ccccc1 (stereo not drawn),nt,1,3,-1,0,-6
Cc1nc2sc(C(c3ccco3)N3CCN(c4ccccc4F)CC3)c(O)n2n1 (stereo not drawn),3,nt,-4,-4,1,0
CCCCNC(=O)c1ccc2c(SCC(=O)O)c3c(nc2c1)CCCC3,2,nt,-5,-1,0,12
CC(=O)Nc1ccc(NC(=O)C2Cc3c(-c4ccc5c(c4)OCO5)ccnc3O2)cc1 (stereo not drawn),-1,0,1,0,1,2
CCc1cccc(NC(=O)O[C@H]2[C@H](OC(=O)Nc3ccc4c(c3)OCO4)[C@@H](OC(=O)Nc3ccc4c(c3)OCO4)[C@@H](OC)O[C@@H]2CO)c1,nt,0,nt,nt,nt,nt
COc1ccccc1C(=O)Nc1ccccc1C(=O)N1CCCC1,-2,nt,-8,0,4,-12
CCCN(C)C[C@@H]1Oc2cc(C#Cc3ccncc3)ccc2S(=O)(=O)N([C@H](C)CO)C[C@@H]1C,nt,0,nt,nt,nt,nt
C[C@H](CO)N1C[C@H](C)[C@@H](CN(C)S(=O)(=O)c2ccc(Cl)cc2)Oc2c(NC(=O)CCCCCC(=O)Nc3ccccc3N)cccc2C1=O,nt,2,nt,nt,nt,nt
Cc1ccc(SCCC(=O)Nc2ccccc2C(=O)NC(C)C)cc1,-2,nt,6,22*,1,8
Cc1ccc2oc(C(=O)N(Cc3ccc(N(C)C)cc3)C3CCS(=O)(=O)C3)c(C)c2c1 (stereo not drawn),13,59*,2,-1,1,12
CC1CN(C2CCN(S(=O)(=O)c3ccc(F)cc3)CC2)CC(C)O1 (stereo not drawn),2,nt,0,21*,-2,-9
O=C(Nc1nnc(SCCC2OCCO2)s1)C1CC(=O)N(c2ccccc2)C1 (stereo not drawn),1,2,0,1,-4,-12
CC(=O)c1cccc(OCc2cc(C(=O)NC3CCN(Cc4ccccc4)CC3)no2)c1,0,-1,9,21*,-4,-3
COCC#Cc1ccc2c(c1)O[C@@H](CN(C)CC1CCOCC1)[C@H](C)CN([C@H](C)CO)S2(=O)=O,nt,0,nt,nt,nt,nt
CC(=O)c1ccc(Sc2ccccc2N)c([N+](=O)[O-])c1,5,1,-1,-2,0,-7
OCc1ccccc1-c1nc(NCc2ccccc2)nc2ccsc12,-1,42*,1,-1,0,1
O=C(NCc1nc2ccccc2[nH]1)C1=C[C@@H](c2coc3ccccc3c2=O)C[C@@H](OCCCCO)O1,nt,1,nt,nt,nt,nt
CC(OC(=O)c1cc(O)c2ccccc2c1O)C(=O)Nc1ccc(C(N)=O)cc1 (stereo not drawn),nt,83*,-13,-1,14*,47*
CC(C)CC(C(=O)Nc1cccc(O)c1)N1C(=O)c2ccccc2C1=O (stereo not drawn),2,-1,-3,-2,0,0
Cc1cc(C)c(S(=O)(=O)/N=C2\C=C(Nc3ccc(C(=O)O)cc3)C(=O)c3ccccc32)c(C)c1,nt,-3,-3,8,43*,84*
Cc1cc(C(=O)N/N=C/c2sccc2C)no1,-3,nt,2,23*,0,2
NC(=O)c1ccc(NCCc2ccco2)cc1,nt,4,1,-1,3,8
C/C=C/c1ccccc1[C@@H]1[C@@H](C#N)N(C(=O)c2cccnc2)[C@@H]1CO,nt,1,nt,nt,nt,nt
SMILES,NSD2 inh,Casp6 inh,MBD2 inh,UHRF1 binding,LEDGF integ inh,TDP2 inh
Cc1ccc(NC(=O)CCC(=O)NNC(=O)COc2ccccc2)c(C)c1,nt,41*,2,0,1,16
CN(Cc1ccco1)c1ncnc2ccc(-c3ccccc3Cl)cc12,nt,1,-4,0,-2,-14
CCCNC(=O)N(C)C[C@H]1Oc2cc(-c3ccccc3F)ccc2S(=O)(=O)N([C@@H](C)CO)C[C@@H]1C,nt,7,nt,nt,nt,nt
Cc1ccc(NC(=O)CN2C(=O)S/C(=C\c3cc(Cl)c(OCC(=O)O)c(Cl)c3)C2=O)cc1,12,39*,-2,1,3,-2
O=C(O)CCNc1ccc(NCCC(=O)O)c2c1C(=O)c1ccccc1C2=O,56*,70*,2,40*,-8,4
COc1ccc(S(=O)(=O)n2ccnc2)c2cccnc12,-1,nt,-3,22*,1,-7
Nc1ccccc1Sc1ccc(C(=O)c2ccccc2C(=O)O)cc1[N+](=O)[O-],5,46*,-5,9,5,-20
Cc1ccc2nc3c(c(C(=O)O)c2c1)CCC3,7,32,-3,21*,0,19
CCCNC(=O)N1CC2(CN(S(=O)(=O)CC)C2)c2c(n(C)c3cc(OC)ccc23)[C@H]1CO,nt,1,nt,nt,nt,nt
CO[C@H]1CC[C@H]2CCOc3ccc(C#N)cc3C(=O)N(C)C[C@@H](OC)[C@@H](C)C(=O)N(C)C[C@H]1O2,nt,-3,nt,nt,nt,nt
CC(C)(C)S(=O)N1Cc2cc(C(=O)N3CCc4ccccc4C3)nc(-c3cccc(-c4cccnc4)c3)c2[C@@H]1CCO (stereo partly drawn),nt,42*,-11,-8,-3,7
CCCCCNC(=O)C(c1cccc2ccccc12)n1c(=O)c(-c2ccccc2)nc2ccccc21 (stereo not drawn),nt,1,-1,74*,1,0
COc1cc(CCC(=O)Nc2ccc(C)c(S(=O)(=O)N(C)C)c2)cc(OC)c1OC,-3,nt,8,21*,0,7
O=C(C[C@H]1C=C[C@H](NS(=O)(=O)c2ccccc2)[C@H](CO)O1)N1CCN(c2ccccc2)CC1,nt,1,nt,nt,nt,nt
COc1ccc(C[C@H]2CCc3cnnn3COC[C@@H](C(C)C)NC2=O)cc1,nt,-1,nt,nt,nt,nt
C[C@H]1CN([C@@H](C)CO)S(=O)(=O)c2ccc(C#CCN(C)C)cc2O[C@H]1CN(C)Cc1ccccc1,nt,-45,nt,nt,nt,nt
O=[N+]([O-])c1ccc(N2CCOCC2)nc1,1,nt,1,-1,0,1
COc1ccc(S(=O)(=O)N2CCOCC2)cc1C(=O)NCC(c1ccccc1)c1ccccc1,-4,50*,-1,1,3,1
O=C(O)c1cc([N+](=O)[O-])ccc1NCCc1ccccc1,17,14,11,25*,-3,-8
CO[C@H]1CC[C@@H]2CCN(C)C(=O)[C@@H](C)CN(C)C(=O)c3cccc(C#N)c3OC[C@H]1O2,nt,15,nt,nt,nt,nt
CCCCNc1cccc2c1S(=O)(=O)N[C@H](C)CO2,nt,2,9,22*,-2,13
C[C@@H]1CN([C@H](C)CO)S(=O)(=O)c2ccc(C3=CCCCC3)cc2O[C@@H]1CN(C)C(=O)C1CCC1,nt,1,nt,nt,nt,nt
CCCC#Cc1ccc([C@@H]2[C@@H](CO)N3C(=O)CN(C(=O)c4ccc(F)cc4)C[C@H]23)cc1,nt,0,nt,nt,nt,nt
COC(=O)[C@H](Cc1ccccc1)N1C(=O)O[C@@H](Cc2ccccc2)[C@H]1/C=C/C1CC1,nt,-2,nt,nt,nt,nt

# Screening results from PubChem.
